ChEMBL document CHEMBL1649165, “Activity profile in vitro of micafungin against Spanish clinical isolates of common and emerging species of yeasts and molds” (2009)
≈ marks a conversion by molar mass, not a printed value.

Columns and labels:
Type in all cases: functional
Lichtheimia corymbifera = test: Antimicrobial activity against Mycocladus corymbiferus by broth microdilution method
How it was run: (§1)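 Filamentous fungus clinical isolates tested by the AFST-EUCAST reference broth microdilution method for moulds. For echinocandins, the endpoint was the minimum effective concentration: the lowest drug concentration giving aberrant hyphal growth, read with an inverted microscope.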

Aspergillus = test: Antimicrobial activity against Aspergillus spp. by broth microdilution method
How it was run: (§2)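 Clinical mould isolates, tested by broth microdilution using the AFST-EUCAST reference method for filamentous fungi. For echinocandins, the endpoint was the minimum effective concentration: the lowest drug concentration giving aberrant hyphal growth, read with an inverted microscope.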

Fusarium proliferatum = test: Antimicrobial activity against Fusarium proliferatum by broth microdilution method; how it was run: as §2
[1] = Antimicrobial activity against Hormographiella aspergillata by broth microdilution method; conditions: Coprinopsis cinerea; how it was run: as §1
Paecilomyces variotii = test: Antimicrobial activity against Paecilomyces variotii by broth microdilution method; how it was run: as §1
Lecythophora hoffmannii = test: Antimicrobial activity against Lecythophora hoffmannii by broth microdilution method; conditions: Coniochaeta hoffmannii; how it was run: as §1
Candida tropicalis = test: Antimicrobial activity against Candida tropicalis by broth microdilution method
How it was run: (§3)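 Clinical isolates from human patients, tested by broth microdilution using the AFST-EUCAST reference procedure for fermentative yeasts. The MIC was read per that reference method.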

Coprinellus domesticus = test: Antimicrobial activity against Hormographiella verticillata by broth microdilution method; how it was run: as §1
Trichosporon asahii = test: Antimicrobial activity against Trichosporon asahii by broth microdilution method
How it was run: (§4)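 Nonfermentative yeast clinical isolates (Rhodotorula, Trichosporon) tested by broth microdilution. The EUCAST yeast recommendations were followed strictly, with one minor modification to improve growth. MIC was read as the endpoint.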

Fennellia nivea = test: Antimicrobial activity against Aspergillus niveus by broth microdilution method; how it was run: as §2
[Candida] inconspicua = Antimicrobial activity against Candida inconspicua by broth microdilution method; conditions: Pichia inconspicua; how it was run: as §3
Yarrowia lipolytica = test: Antimicrobial activity against Yarrowia lipolytica by broth microdilution method
Nakaseomyces glabratus = test: Antimicrobial activity against Candida glabrata by broth microdilution method; how it was run: as §3
Beauveria bassiana = test: Antimicrobial activity against Beauveria bassiana by broth microdilution method; how it was run: as §2
Naganishia albida = test: Antimicrobial activity against Cryptococcus albidus by broth microdilution method
How it was run: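 Clinical isolates of nonfermentative yeasts, tested by broth microdilution following EUCAST recommendations. The only change from that method was a minor modification to improve growth.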

Candida orthopsilosis = test: Antimicrobial activity against Candida orthopsilosis by broth microdilution method; conditions: Lodderomyces orthopsilosis; how it was run: as §3
Aspergillus terreus = test: Antimicrobial activity against Aspergillus terreus by broth microdilution method; how it was run: as §2
Pichia kudriavzevii = test: Antimicrobial activity against Candida krusei by broth microdilution method; how it was run: as §3
Kluyveromyces marxianus = test: Antimicrobial activity against Candida kefyr by broth microdilution method; how it was run: as §3
Neurospora sitophila = test: Antimicrobial activity against Chrysonilia sitophila by broth microdilution method; how it was run: as §2
Mucor = test: Antimicrobial activity against Mucor spp.by broth microdilution method; how it was run: as §1
Candida parapsilosis = test: Antimicrobial activity against Candida parapsilosis by broth microdilution method; conditions: Lodderomyces parapsilosis; how it was run: as §3
Hortaea werneckii = test: Antimicrobial activity against Hortaea werneckii by broth microdilution method
Scedosporium apiospermum = test: Antimicrobial activity against Scedosporium apiospermum by broth microdilution method; how it was run: as §1
Magnusiomyces capitatus = test: Antimicrobial activity against Dipodascus capitatus by broth microdilution method
Rhodotorula glutinis = test: Antimicrobial activity against Rhodotorula glutinis by broth microdilution method; how it was run: as §4
Rhizopus arrhizus = test: Antimicrobial activity against Rhizopus oryzae by broth microdilution method; how it was run: as §1
[2] = test system: Cladophialophora bantiana; test: Antimicrobial activity against Cladophialophora bantiana by broth microdilution method; how it was run: as §2
Candida albicans = test: Antimicrobial activity against Candida albicans by broth microdilution method; how it was run: as §3
Lomentospora prolificans = test: Antimicrobial activity against Scedosporium prolificans by broth microdilution method; how it was run: as §1
[3] = test system: Cunninghamella bertholletiae; test: Antimicrobial activity against Cunninghamella bertholletiae by broth microdilution method; how it was run: as §2
[4] = test system: Kazachstania pintolopesii; test: Antimicrobial activity against Candida pintolopesii by broth microdilution method; conditions: Arxiozyma pintolopesii; how it was run: as §3
Fusarium solani = test: Antimicrobial activity against Fusarium solani by broth microdilution method; how it was run: as §1
Aspergillus flavus = test: Antimicrobial activity against Aspergillus flavus by broth microdilution method; how it was run: as §2
Aureobasidium pullulans = test: Antimicrobial activity against Aureobasidium pullulans by broth microdilution method
Clavispora lusitaniae = test: Antimicrobial activity against Candida lusitaniae by broth microdilution method; how it was run: as §3
Wickerhamomyces anomalus = test: Antimicrobial activity against Candida pelliculosa by broth microdilution method; conditions: Hansenula anomala; how it was run: as §3
Cladosporium = test: Antimicrobial activity against Cladosporium spp. by broth microdilution method; how it was run: as §2
Debaryomyces hansenii = test: Antimicrobial activity against Candida famata by broth microdilution method; how it was run: as §3
Fusarium equiseti = test: Antimicrobial activity against Fusarium equiseti by broth microdilution method; how it was run: as §2
[Candida] intermedia = Antimicrobial activity against Candida intermedia by broth microdilution method; conditions: Sungouiella intermedia; how it was run: as §3

CC[C@@H]([C@H](C)O)n1ncn(-c2ccc(N3CCN(c4ccc(OC[C@@H]5CO[C@@](Cn6cncn6)(c6ccc(F)cc6F)C5)cc4)CC3)cc2)c1=O [POSACONAZOLE]
MIC50 (Lichtheimia corymbifera): 0.5 µg/mL (≈ 0.713 µM) | MIC90 (Lichtheimia corymbifera): > 8 µg/mL | MIC50 (Aspergillus): 0.12 µg/mL (≈ 0.171 µM) | MIC90 (Aspergillus): > 8 µg/mL | MIC50 (Fusarium proliferatum): > 8 µg/mL | MIC90 (Fusarium proliferatum): > 8 µg/mL | MIC50 [1]: 4 µg/mL (≈ 5.71 µM) | MIC90 [1]: > 8 µg/mL | MIC50 (Paecilomyces variotii): 0.03 µg/mL (≈ 0.0428 µM) | MIC90 (Paecilomyces variotii): 0.25 µg/mL (≈ 0.357 µM) | MIC50 (Lecythophora hoffmannii): 0.06 µg/mL (≈ 0.0856 µM) | MIC90 (Lecythophora hoffmannii): > 8 µg/mL | MIC50 (Candida tropicalis): 0.02 µg/mL (≈ 0.0285 µM) | MIC90 (Candida tropicalis): 0.03 µg/mL (≈ 0.0428 µM) | MIC50 (Coprinellus domesticus): 4 µg/mL (≈ 5.71 µM) | MIC90 (Coprinellus domesticus): > 8 µg/mL | MIC50 (Trichosporon asahii): 0.25 µg/mL (≈ 0.357 µM) | MIC90 (Trichosporon asahii): > 8 µg/mL | MIC50 (Fennellia nivea): 0.12 µg/mL (≈ 0.171 µM) | MIC90 (Fennellia nivea): > 8 µg/mL | MIC50 ([Candida] inconspicua): 0.03 µg/mL (≈ 0.0428 µM) | MIC90 ([Candida] inconspicua): > 8 µg/mL | MIC50 (Yarrowia lipolytica): 0.25 µg/mL (≈ 0.357 µM) | MIC90 (Yarrowia lipolytica): 2 µg/mL (≈ 2.85 µM) | MIC50 (Nakaseomyces glabratus): 0.25 µg/mL (≈ 0.357 µM) | MIC90 (Nakaseomyces glabratus): 1 µg/mL (≈ 1.43 µM) | MIC50 (Beauveria bassiana): 4 µg/mL (≈ 5.71 µM) | MIC90 (Beauveria bassiana): > 8 µg/mL | MIC50 (Naganishia albida): 0.25 µg/mL (≈ 0.357 µM) | MIC90 (Naganishia albida): > 8 µg/mL | MIC50 (Candida orthopsilosis): 0.03 µg/mL (≈ 0.0428 µM) | MIC90 (Candida orthopsilosis): > 8 µg/mL | MIC50 (Aspergillus terreus): 0.06 µg/mL (≈ 0.0856 µM) | MIC90 (Aspergillus terreus): 0.12 µg/mL (≈ 0.171 µM) | MIC50 (Pichia kudriavzevii): 0.12 µg/mL (≈ 0.171 µM) | MIC90 (Pichia kudriavzevii): 0.25 µg/mL (≈ 0.357 µM) | MIC50 (Kluyveromyces marxianus): 0.03 µg/mL (≈ 0.0428 µM) | MIC90 (Kluyveromyces marxianus): 0.06 µg/mL (≈ 0.0856 µM) | MIC50 (Neurospora sitophila): 4 µg/mL (≈ 5.71 µM) | MIC90 (Neurospora sitophila): > 8 µg/mL | MIC50 (Mucor): 4 µg/mL (≈ 5.71 µM) | MIC90 (Mucor): > 8 µg/mL | MIC50 (Candida parapsilosis): 0.02 µg/mL (≈ 0.0285 µM) | MIC90 (Candida parapsilosis): 0.03 µg/mL (≈ 0.0428 µM) | MIC50 (Hortaea werneckii): 0.06 µg/mL (≈ 0.0856 µM) | MIC90 (Hortaea werneckii): > 8 µg/mL | MIC50 (Scedosporium apiospermum): 1 µg/mL (≈ 1.43 µM) | MIC90 (Scedosporium apiospermum): 8 µg/mL (≈ 11.4 µM) | MIC50 (Magnusiomyces capitatus): 0.5 µg/mL (≈ 0.713 µM) | MIC90 (Magnusiomyces capitatus): 0.5 µg/mL (≈ 0.713 µM) | MIC50 (Rhodotorula glutinis): 0.25 µg/mL (≈ 0.357 µM) | MIC90 (Rhodotorula glutinis): > 8 µg/mL | MIC50 (Rhizopus arrhizus): 2 µg/mL (≈ 2.85 µM) | MIC90 (Rhizopus arrhizus): > 8 µg/mL | MIC50 [2]: 0.06 µg/mL (≈ 0.0856 µM) | MIC90 [2]: > 8 µg/mL | MIC50 (Candida albicans): 0.02 µg/mL (≈ 0.0285 µM) | MIC90 (Candida albicans): 0.02 µg/mL (≈ 0.0285 µM) | MIC50 (Lomentospora prolificans): > 8 µg/mL | MIC90 (Lomentospora prolificans): > 8 µg/mL | MIC50 [3]: 4 µg/mL (≈ 5.71 µM) | MIC90 [3]: > 8 µg/mL | MIC50 [4]: 0.03 µg/mL (≈ 0.0428 µM) | MIC90 [4]: > 8 µg/mL | MIC50 (Fusarium solani): > 8 µg/mL | MIC90 (Fusarium solani): > 8 µg/mL | MIC50 (Aspergillus flavus): 0.12 µg/mL (≈ 0.171 µM) | MIC90 (Aspergillus flavus): 0.25 µg/mL (≈ 0.357 µM) | MIC50 (Aureobasidium pullulans): 0.06 µg/mL (≈ 0.0856 µM) | MIC90 (Aureobasidium pullulans): > 8 µg/mL | MIC50 (Clavispora lusitaniae): 0.02 µg/mL (≈ 0.0285 µM) | MIC90 (Clavispora lusitaniae): 0.02 µg/mL (≈ 0.0285 µM) | MIC50 (Wickerhamomyces anomalus): 0.03 µg/mL (≈ 0.0428 µM) | MIC90 (Wickerhamomyces anomalus): > 8 µg/mL | MIC50 (Cladosporium): 0.06 µg/mL (≈ 0.0856 µM) | MIC90 (Cladosporium): > 8 µg/mL | MIC50 (Debaryomyces hansenii): 0.03 µg/mL (≈ 0.0428 µM) | MIC90 (Debaryomyces hansenii): > 8 µg/mL | MIC50 (Fusarium equiseti): 4 µg/mL (≈ 5.71 µM) | MIC90 (Fusarium equiseti): > 8 µg/mL | MIC50 ([Candida] intermedia): 0.03 µg/mL (≈ 0.0428 µM) | MIC90 ([Candida] intermedia): > 8 µg/mL
